The source made the active and inactive calls. No cut-off for these calls is given here.
Columns and labels:
[1] = target: T1, Nitric oxide synthase, inducible (Mus musculus) (UniProt P29477); settings: RAW264.7, 300 uM
T1 sequence (whole entry): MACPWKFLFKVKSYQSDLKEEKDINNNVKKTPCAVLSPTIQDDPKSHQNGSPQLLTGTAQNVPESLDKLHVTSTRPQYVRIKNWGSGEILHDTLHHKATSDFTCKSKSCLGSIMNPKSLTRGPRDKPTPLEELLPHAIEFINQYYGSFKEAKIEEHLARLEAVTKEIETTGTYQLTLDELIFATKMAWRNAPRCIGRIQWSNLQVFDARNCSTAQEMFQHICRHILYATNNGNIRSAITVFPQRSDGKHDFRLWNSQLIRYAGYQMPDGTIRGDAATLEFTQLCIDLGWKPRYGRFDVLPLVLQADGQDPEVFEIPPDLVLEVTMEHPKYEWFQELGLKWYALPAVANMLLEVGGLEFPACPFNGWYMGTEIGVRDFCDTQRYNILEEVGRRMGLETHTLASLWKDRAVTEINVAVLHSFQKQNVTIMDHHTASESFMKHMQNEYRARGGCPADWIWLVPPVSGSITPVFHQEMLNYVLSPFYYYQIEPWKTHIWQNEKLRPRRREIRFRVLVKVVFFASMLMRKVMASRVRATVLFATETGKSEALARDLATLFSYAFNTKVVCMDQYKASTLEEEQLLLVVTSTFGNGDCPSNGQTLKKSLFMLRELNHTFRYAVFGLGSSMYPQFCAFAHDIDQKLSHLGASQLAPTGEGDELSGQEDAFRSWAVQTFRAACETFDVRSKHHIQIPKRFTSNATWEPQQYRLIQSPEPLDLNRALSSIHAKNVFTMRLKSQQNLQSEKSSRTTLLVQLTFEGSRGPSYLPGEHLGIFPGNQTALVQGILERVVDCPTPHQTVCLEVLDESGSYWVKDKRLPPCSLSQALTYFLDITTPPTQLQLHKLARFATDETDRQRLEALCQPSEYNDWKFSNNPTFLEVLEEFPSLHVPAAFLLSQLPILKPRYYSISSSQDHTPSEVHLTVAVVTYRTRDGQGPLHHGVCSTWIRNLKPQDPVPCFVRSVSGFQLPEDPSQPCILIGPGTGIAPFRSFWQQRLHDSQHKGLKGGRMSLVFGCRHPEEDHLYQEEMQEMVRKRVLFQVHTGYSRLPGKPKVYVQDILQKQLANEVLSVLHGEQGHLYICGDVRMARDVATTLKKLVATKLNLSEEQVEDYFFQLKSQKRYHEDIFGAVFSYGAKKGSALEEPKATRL

[2] = target: T1, Nitric oxide synthase, inducible (Mus musculus); experiment: Inhibition of iNOS in mouse RAW264.7 cells at 50 ug/ml; type: cell-based
RAW264.7 [3] = experiment: Reduction of iNOS expression in LPS-stimulated mouse RAW264.7 cells after 24 hrs by Western blot analysis; type: functional, cell-based
In short: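 Cells treated with LPS and compound at 10−60 μg/mL for 24 h. Lysates immunoblotted with rabbit polyclonal anti-iNOS, detecting a 130 kD band matched to purified iNOS. Beta-actin (43 kD) used as loading control.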

RAW264.7 [4] = experiment: Cytotoxicity against mouse RAW264.7 cells assessed as reduction in cellular metabolism by MTT assay; type: ADME, cell-based
In short: (§1)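 RAW 264.7 cells exposed to compound at 20−60 μg/mL over the course of the experimental procedures. Viability checked by trypan blue exclusion (membrane integrity) and by MTT test (cellular metabolism/mitochondrial respiration).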

RAW264.7 [5] = experiment: Inhibition of LPS-induced NO production in mouse RAW264.7 cells assessed as reduction in nitrite level after 48 hrs by Griess reagent method in presence of TLR2 agonist pam2CSK4; type: functional, cell-based
In short: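 Cells stimulated through TLR2 with Pam2CSK4 (500 ng/mL) and incubated with compound at 30−60 μg/mL for 48 h. Nitrite read-out by Griess reaction.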

RAW264.7 [6] = experiment: Cytotoxicity against LPS-stimulated mouse RAW264.7 cells assessed as decrease in total mRNA transcription after 24 hrs by RT-PCR analysis; type: cell-based; settings: raw264.7, 24 h
In short: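 LPS-stimulated RAW 264.7 macrophages co-incubated with test compound at 20−60 μg/mL for 24 h. iNOS mRNA (775 bp) and beta-actin mRNA (513 bp) analysed by semiquantitative competitive RT-PCR, with actin mRNA used to judge any generalized fall in transcription. One representative of three experiments.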

RAW264.7 [7] = experiment: Reduction of IL-6 mRNA expression in LPS-stimulated mouse RAW264.7 cells by RT-PCR analysis; type: functional, cell-based
In short: (§2)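 IL-1beta, IL-6 and TNF-alpha mRNA from RAW 264.7 cells quantified by real-time RT-PCR using intron- or exon−exon boundary spanning primers. Results given as mean normalized expression; IL-6 and TNF-alpha levels normalized to 1000 copies of beta-actin.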

RAW264.7 [8] = experiment: Inhibition of LPS-induced NO production in mouse RAW264.7 cells assessed as reduction in nitrite level at 30 ug/ml after 24 hrs by Griess reagent method; type: functional; settings: RAW264.7, 24 h
[9] = target: T2, Nuclear factor NF-kappa-B p105 subunit (Mus musculus) (UniProt P25799); experiment: Inhibition of binding of NFkappa-B p50 subunit to biotinylated consensus sequence in nuclear extract of LPS-stimulated mouse RAW264.7 cells after 1 hr by; type: cell-based
T2 sequence (whole entry): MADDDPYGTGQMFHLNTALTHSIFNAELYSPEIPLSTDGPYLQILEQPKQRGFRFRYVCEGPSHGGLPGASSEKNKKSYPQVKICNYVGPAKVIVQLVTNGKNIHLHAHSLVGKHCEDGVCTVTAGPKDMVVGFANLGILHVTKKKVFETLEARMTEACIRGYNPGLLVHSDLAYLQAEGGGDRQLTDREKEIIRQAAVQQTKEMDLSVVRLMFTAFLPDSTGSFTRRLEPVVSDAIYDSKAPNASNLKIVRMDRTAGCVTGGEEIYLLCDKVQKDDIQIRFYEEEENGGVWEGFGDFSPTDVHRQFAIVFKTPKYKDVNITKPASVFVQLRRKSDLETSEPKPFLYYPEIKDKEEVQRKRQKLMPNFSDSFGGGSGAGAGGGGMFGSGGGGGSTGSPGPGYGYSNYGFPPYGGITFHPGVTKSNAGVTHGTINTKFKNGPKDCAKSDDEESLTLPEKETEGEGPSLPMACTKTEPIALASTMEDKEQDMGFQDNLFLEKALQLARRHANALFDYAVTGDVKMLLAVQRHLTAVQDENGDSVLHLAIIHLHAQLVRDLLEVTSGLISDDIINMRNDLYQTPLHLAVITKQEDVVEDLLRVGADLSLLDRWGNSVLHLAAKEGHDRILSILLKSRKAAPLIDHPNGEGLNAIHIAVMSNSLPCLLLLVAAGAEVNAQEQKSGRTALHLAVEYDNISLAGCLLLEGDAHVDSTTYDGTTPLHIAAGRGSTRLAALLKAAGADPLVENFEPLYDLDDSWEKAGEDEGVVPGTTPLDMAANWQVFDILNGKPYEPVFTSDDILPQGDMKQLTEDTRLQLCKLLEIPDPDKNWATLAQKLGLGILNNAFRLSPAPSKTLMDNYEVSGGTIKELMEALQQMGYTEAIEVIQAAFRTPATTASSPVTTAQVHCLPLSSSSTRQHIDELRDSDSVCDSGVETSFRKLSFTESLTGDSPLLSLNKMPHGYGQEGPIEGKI
In short: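 RAW 264.7 cells (1 × 10^6) seeded in six-well plates, with LPS and compound added together for 1 h. Nuclear extracts prepared and binding of NF-κB p50 to a biotinylated consensus sequence read as relative light units.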

RAW264.7 [10] = experiment: Inhibition of LPS-induced NO production in mouse RAW264.7 cells assessed as reduction in nitrite level after 24 hrs by Griess reagent method in presence of TLR4 agonist Kdo2
RAW264.7 [11] = experiment: Reduction of IL-1beta mRNA expression in LPS-stimulated mouse RAW264.7 cells by RT-PCR analysis; type: functional, cell-based
In short: as §2

RAW264.7 [12] = experiment: Reduction of TNFalpha mRNA expression in LPS-stimulated mouse RAW264.7 cells by RT-PCR analysis; type: functional, cell-based
In short: as §2

RAW264.7 [13] = experiment: Inhibition of LPS-induced NO production in mouse RAW264.7 cells assessed as reduction in nitrite level after 24 hrs by Griess reagent method in presence of IFN-gamma; type: functional, cell-based
In short: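 Stimulation of the JAK-STAT pathway in RAW 264.7 cells with interferon-gamma at 100 U/mL in the presence of compound. Inducible NO synthesis measured as medium nitrite by Griess reaction.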

RAW264.7 [14] = experiment: Inhibition of LPS-induced NO production in mouse RAW264.7 cells assessed as reduction in nitrite level at 60 ug/ml after 24 hrs by Griess reagent method; type: functional; settings: RAW264.7, 24 h
RAW264.7 [15] = experiment: Cytotoxicity against mouse RAW264.7 cells assessed as reduction in membrane integrity by MTT assay; type: cell-based; settings: in the assay text read “trypan blue exclusion assay” for “MTT assay”
In short: as §1

RAW264.7 [16] = experiment: Inhibition of LPS-induced NO production in mouse RAW264.7 cells assessed as reduction in nitrite level at 20 ug/ml after 24 hrs by Griess reagent method; type: functional; settings: RAW264.7, 24 h
RAW264.7 [17] = experiment: Inhibition of LPS-induced NO production in mouse RAW264.7 cells assessed as reduction in nitrite level within 24 hrs by Griess reagent method; type: functional, cell-based; settings: for IC50: RAW264.7, 24 h
[18] = target: Transcription factor p65 (Mus musculus) (UniProt Q04207); experiment: Inhibition of NFkappa-B p65 subunit nuclear translocation in LPS-stimulated mouse RAW264.7 cells preincubated for 30mins before LPS treatment by Western blot analysis; type: cell-based
Chain of Transcription factor p65 (Mus musculus) (Q04207 whole entry): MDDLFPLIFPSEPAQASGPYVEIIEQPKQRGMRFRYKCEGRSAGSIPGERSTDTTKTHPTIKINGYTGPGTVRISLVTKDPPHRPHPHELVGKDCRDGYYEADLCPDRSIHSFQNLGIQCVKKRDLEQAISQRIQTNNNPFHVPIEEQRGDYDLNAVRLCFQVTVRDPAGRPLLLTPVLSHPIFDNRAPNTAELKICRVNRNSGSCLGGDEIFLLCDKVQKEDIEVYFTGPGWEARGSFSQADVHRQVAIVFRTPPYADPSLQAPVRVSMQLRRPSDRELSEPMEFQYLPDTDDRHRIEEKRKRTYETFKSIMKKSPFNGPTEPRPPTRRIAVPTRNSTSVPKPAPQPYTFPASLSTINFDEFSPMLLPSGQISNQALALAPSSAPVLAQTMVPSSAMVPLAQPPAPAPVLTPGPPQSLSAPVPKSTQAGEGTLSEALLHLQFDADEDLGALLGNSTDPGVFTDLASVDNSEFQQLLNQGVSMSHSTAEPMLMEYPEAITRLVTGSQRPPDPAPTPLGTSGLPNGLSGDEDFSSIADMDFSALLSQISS
In short: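 Macrophages pre-incubated with compound at 20−60 μg/mL for 30 min, then stimulated with LPS for 20 min. Nuclear extracts immunoblotted against NF-κB p65, detected as a 65 kD band.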

RAW264.7 [19] = experiment: Reduction of iNOS mRNA expression in LPS-stimulated mouse RAW264.7 cells after 24 hrs by RT-PCR analysis; type: functional, cell-based
In short: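 LPS-stimulated macrophages given compound at 20−60 μg/mL for 24 h. iNOS mRNA (775 bp) measured by semiquantitative competitive RT-PCR against beta-actin mRNA (513 bp). One representative of three experiments.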

RAW264.7 [20] = experiment: Inhibition of LPS-induced NO production in mouse RAW264.7 cells assessed as reduction in nitrite level after 24 hrs by Griess reagent method in presence of TLR4 agonist Kdo2; type: functional, cell-based
In short: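 TLR4 activation of RAW 264.7 cells with Kdo2-lipid A at 500 ng/mL, together with compound at 30−60 μg/mL for 24 h. Nitrite in the culture medium determined by Griess reaction.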

RAW264.7 [21] = experiment: Inhibition of LPS-induced NO production in mouse RAW264.7 cells assessed as reduction in nitrite level after 24 hrs by Griess reagent method in presence of TLR2 agonist pam2CSK4; type: functional, cell-based
RAW264.7 [22] = experiment: Cytotoxicity against mouse RAW264.7 cells assessed as reduction in mitochondrial respiration by MTT assay; type: cell-based
In short: as §1

[23] = target: T1, Nitric oxide synthase, inducible (Mus musculus); experiment: Inhibition of iNOS in mouse RAW264.7 cells at 60 ug/ml; type: cell-based
In short: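 Cytosolic iNOS enzymatic activity assayed with compound at 60 μg/mL final concentration, compared with incubations lacking compound. L-NAME (300 μM) and W1400 (50 μg/mL) served as reference inhibitors.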

COC(=O)[C@@H](N)CCCNC(=N)N[N+](=O)[O-]
inhibition [1]: > 70%

CC(=N)NCc1cccc(CN)c1
inhibition [2]: > 70%

O=C(O[C@H]1[C@@H]2OC(=O)c3cc(O)c(O)c(O)c3-c3c4cc(c(O)c3O)Oc3c(cc(O)c(O)c3O)C(=O)O[C@H]3C(O)O[C@@H]5COC(=O)c6cc(O)c(O)c(O)c6-c6c(cc(c(O)c6O)Oc6c(cc(O)c(O)c6O)C(=O)O[C@H]1C(O)O[C@@H]2COC4=O)C(=O)O[C@H]5[C@@H]3OC(=O)c1cc(O)c(O)c(O)c1)c1cc(O)c(O)c(O)c1 (stereo not given in full) [OENOTHEIN B]
Activity (RAW264.7 [3]): Dose-dependent effect
Activity (RAW264.7 [4]): Non-toxic
inhibition (RAW264.7 [5]): Dose-dependent effect
Activity (RAW264.7 [6]): Non-toxic
Activity (RAW264.7 [7]): Active
inhibition at 30 µg/mL (RAW264.7 [8]): 64.6%
inhibition [9]: Active
inhibition (RAW264.7 [10]): Dose-dependent effect
Activity (RAW264.7 [11]): Active
Activity (RAW264.7 [12]): Active
inhibition (RAW264.7 [13]): inactive
inhibition at 60 µg/mL (RAW264.7 [14]): 87.9%
Activity (RAW264.7 [15]): Non-toxic
inhibition at 20 µg/mL (RAW264.7 [16]): 34.8%
inhibition (RAW264.7 [17]): Dose-dependent effect
IC50 (RAW264.7 [17]): 17.7 µM
inhibition [18]: Dose-dependent effect
Activity (RAW264.7 [19]): Dose-dependent effect
inhibition (RAW264.7 [20]): Dose-dependent effect
inhibition (RAW264.7 [21]): Dose-dependent effect
Activity (RAW264.7 [22]): Non-toxic
inhibition [23]: inactive

O=C(O)c1cc(O)c(O)c(O)c1 [GALLIC ACID]
IC50 (RAW264.7 [17]): 632 µM

From ChEMBL document CHEMBL2176877, “Inhibition of NF-κB-dependent cytokine and inducible nitric oxide synthesis by the macrocyclic ellagitannin oenothein B in TLR-stimulated RAW 264.7 macrophages” (J Nat Prod, 2012)
